Reference: ChEMBL document CHEMBL3739314, “Discovery of Nanomolar Dengue and West Nile Virus Protease Inhibitors Containing a 4-Benzyloxyphenylglycine Residue” (J Med Chem, 2015)
Calls of active or inactive are those of the source. The rule behind the calls is not given here. Square brackets hold non-standard residues; d marks the D form. Peptide text beside a SMILES is read from it. * marks the point of attachment. dPhg = N[C@@H](C(=O)O)c1ccccc1; Bz = O=C(c1ccccc1)*

How the values were obtained:
[1] = Inhibition of Dengue virus serotype-2 NS2B-NS3 protease using 2-Abz-Nle-Lys-Arg-Arg-Ser-(3-NO2)-Tyr-NH2 as substrate preincubated with protein for 15 mins followed by substrate addition measured for 15 mins by FRET assay; design: species or system dengue virus type 2
How it was run: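 DENV-2 NS2B-NS3 linked construct at 30 nM (15 nM in some cases), same pH 9 Tris buffer, 15 min preincubation and FRET read-out. Eight inhibitor concentrations spanned 0–1, 0–2, 0–6 or 0–50 μM, with substrate at 50 μM. IC50 was fitted from triplicates.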

Trypsin (Homo sapiens) = Trypsin (Homo sapiens) (UniProt P07477+P07478+P35030); test: Inhibition of trypsin (unknown origin) using Boc-Val-Pro-Arg-AMC as substrate at 25 uM preincubated with protein for 15 mins followed by substrate addition by continuous fluorimetric assay relative to control
[2] = Cytotoxicity against human HuH7 cells infected with Dengue virus serotype-2 assessed as cell viability after 48 hrs by Cell-Titer-Glo luminescent viability assay; assay type: cell-based, Huh-7
How it was run: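 Huh-7 cells (10^4/well) were seeded in DMEM + 10% FBS overnight, then infected with WT DENV-2 (MOI 1) in the presence of compound, triplicate per concentration. After 48 h at 37 °C, medium was replaced with fresh DMEM and viability was read by CellTiter-Glo luminescence. CC50 was determined.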

West Nile virus [3] = test: Inhibition of West Nile virus NS2B-NS3 protease using 2-Abz-Gly-Leu-Lys-Arg-Gly-Gly-[…]-Tyr-NH2 as substrate at 50 uM preincubated with protein for 15 mins followed by substrate addition measured for 15 mins by FRET assay
How it was run: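 Linked WNV NS2B-NS3 protease (150 nM) was preincubated 15 min with inhibitor (50 μM final) in 50 mM Tris-HCl pH 9, 10% ethylene glycol, 0.0016% Brij 58. […] Percent inhibition was taken from the slope relative to the no-inhibitor control, in triplicate.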

[4] = Retention time of compound by RP-HPLC analysis; assay type: physicochemical
dengue virus type 2 [5] = test: Antiviral activity against Dengue virus serotype-2 infected in African green monkey Vero cells after 7 days by virus yield reduction assay; assay type: functional, organism-based
[6] = Half life in Sprague-Dawley rat liver microsomes incubated for 30 mins by UV-HPLC method; assay type: ADME
How it was run: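 Pooled male rat liver microsomes (0.2 mg/mL protein) with NADPH (10 mM) in DPBS were preincubated 15 min at 37 °C. Compound (100 μM) was added and incubated at 37 °C; aliquots were taken at 0, 2, 5, 10, 20 and 30 min. Samples were quenched with equal-volume acetonitrile, chilled and centrifuged, and parent remaining was quantified by RP-HPLC UV against reference peak areas. Testosterone served as positive control.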

[7] = Inhibition of West Nile virus NS2B-NS3 protease using 2-Abz-Gly-Leu-Lys-Arg-Gly-Gly-[…]-Tyr-NH2 as substrate preincubated with protein for 15 mins followed by substrate addition measured for 15 mins by FRET assay
How it was run: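 WNV NS2B-NS3 linked construct at 75 nM (40 nM in one case) in pH 9 Tris buffer, preincubated 15 min with eight inhibitor concentrations (ranges 0–1 up to 0–50 μM). Substrate was 50 μM, with FRET readout over 15 min. IC50 was fitted from triplicates.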

[8] = molecular target: Prothrombin (Homo sapiens) (UniProt P00734); test: Inhibition of thrombin (unknown origin) using Boc-Val-Pro-Arg-AMC as substrate at 25 uM preincubated with protein for 15 mins followed by substrate addition measured for 10 mins by continuous fluorimetric assay relative to control
[9] = Cytotoxicity against human HuH7 cells infected with West Nile virus assessed as cell viability after 48 hrs by Cell-Titer-Glo luminescent viability assay; assay type: cell-based, Huh-7
How it was run: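 Huh-7 cells (10^4/well, DMEM + 10% FBS, overnight) were infected with WT WNV (MOI 0.1) alongside compound, each concentration in triplicate. After 48 h at 37 °C, fresh DMEM was added and viability was measured by CellTiter-Glo luminescence. CC50 was determined.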

West Nile virus [10] = test: Antiviral activity against West Nile virus infected in human HuH7 cells after 3 days by virus yield reduction assay; assay type: functional, organism-based; conditions: Huh-7, 72 h
[11] = Selectivity index, ratio of CC50 for African green monkey Vero cells to EC50 for Dengue virus serotype-2 infected in African green monkey Vero cells; assay type: toxicity, cell-based; conditions: read-out: Ratio CC50/EC50
dengue virus type 2 [12] = test: Inhibition of Dengue virus serotype-2 NS2B-NS3 protease using 2-Abz-Nle-Lys-Arg-Arg-Ser-(3-NO2)-Tyr-NH2 as substrate at 50 uM preincubated with protein for 15 mins followed by substrate addition measured for 15 mins by FRET assay
dengue virus type 2 [13] = test: Inhibition of Dengue virus serotype-2 NS2B-NS3 protease using 2-Abz-Nle-Lys-Arg-Arg-Ser-(3-NO2)-Tyr-NH2 as substrate preincubated with protein for 15 mins followed by substrate addition measured for 15 mins by FRET assay relative to Bz-Lys-Arg-Phg-NH2
West Nile virus [14] = test: Inhibition of West Nile virus NS2B-NS3 protease using 2-Abz-Gly-Leu-Lys-Arg-GlyGly-[…]-Tyr-NH2 as substrate preincubated with protein for 15 mins followed by substrate addition measured for 15 mins by FRET assay relative to Bz-Lys-Arg-Phg-NH2
[15] = Permeability of compound assessed as compound mass retention after 5 hrs by PAMPA; assay type: ADME
How it was run: (§1)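 Precoated PAMPA plates were equilibrated 1 h at room temperature. Donor wells received 200 μM compound in PBS, in triplicate, and acceptor wells received PBS. After 5 h at room temperature, donor and acceptor concentrations were quantified by RP-HPLC UV at 254 nm against six-point calibration curves (10–200 μM). Pe and mass retention were calculated by literature formulas.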

[16] = Permeability of compound after 5 hrs by PAMPA; assay type: ADME; conditions: read-out: permeability; how it was run: as §1
dengue virus type 2 [17] = test: Competitive inhibition of Dengue virus serotype-2 NS2B-NS3 protease in presence of aprotinin by fluorescence displacement assay based Cheng-Prusoff plot
West Nile virus [18] = test: Inhibition of West Nile virus NS2B-NS3 protease at 0 to 48 uM incubated for 1 hr by tryptophan quenching assay
West Nile virus [19] = test: Competitive inhibition of West Nile virus NS2B-NS3 protease in presence of aprotinin by fluorescence displacement assay based Cheng-Prusoff plot
dengue virus type 2 [20] = test: Inhibition of Dengue virus serotype-2 NS2B-NS3 protease at 0 to 48 uM incubated for 1 hr by tryptophan quenching assay

Row | SMILES | IC50 [1] | inhibition (Trypsin (Homo sapiens)) | CC50 at 48 h [2] | inhibition (West Nile virus [3]) | Retention_time [4] | EC50 (dengue virus type 2 [5]) | IC50 [7] | inhibition [8] | inhibition (dengue virus type 2 [12]) | also measured
1 | COc1cccc(COc2ccc([C@@H](NC(=O)[C@H](CCCCN)NC(=O)[C@H](CCCNC(=N)N)NC(=O)c3cccs3)C(N)=O)cc2)c1 | 68 nM | inactive | > 100 µM | 99.3% | 2.71 min | 54.6 µM | 231 nM | inactive |  | half-life [6]: 93 min
2 | N=C(N)NCCC[C@H](NC(=O)c1cccs1)C(=O)N[C@@H](CCCCN)C(=O)N[C@@H](C(N)=O)c1ccc(OCc2ccc(Cl)c(Cl)c2)cc1 | 79 nM | inactive | > 100 µM | 98% | 3.22 min | 4.06 µM | 79 nM | inactive |  | CC50 at 48 h [9]: > 100 µM; EC50 (West Nile virus [10]): 23.3 µM; selectivity ratio [11]: > 25
3 | NCCCC[C@H](NC(=O)c1ccccc1)C(=O)N[C@@H](C(N)=O)c1ccc(OCc2ccccc2)cc1 |  |  |  | 11.4% |  |  |  |  | 16.4% | 
4 | N=C(N)NCCC[C@H](NC(=O)c1ccccc1)C(=O)N[C@@H](CCCCN)C(=O)N[C@@H](C(N)=O)c1ccc(OCc2ccccc2)cc1 | 367 nM | inactive | > 100 µM | 101% | 2.83 min | 7.94 µM | 728 nM | < 30% | 100% | Ki [1]: 307 nM; fold change (FC) (dengue virus type 2 [13]): 9; fold change (FC) (West Nile virus [14]): 80; Ki [7]: 536 nM
5 | N=C(N)NCCC[C@H](NC(=O)c1ccccc1)C(=O)N[C@@H](CCCCN)C(=O)N[C@H](C(N)=O)c1ccc(O)cc1 | 9700 nM |  |  | 79.2% |  |  |  |  | 96.6% | 
6 | N=C(N)NCCC[C@H](NC(=O)c1ccccc1)C(=O)N[C@@H](CCCCN)C(=O)N[C@H](C(N)=O)c1ccc(OCc2ccccc2)cc1 | 935 nM |  |  | 88% |  |  |  |  | 99.9% | 
7 | N=C(N)NCCC[C@H](NC(=O)c1ccc(-c2cccs2)s1)C(=O)N[C@@H](CCCCN)C(=O)N[C@@H](C(N)=O)c1ccc(OCc2ccc(Cl)c(Cl)c2)cc1 | 215 nM | inactive | 40 µM | 100% | 3.6 min | 7.6 µM | 365 nM | inactive |  | permeability [15]: 2.5%; Papp at 5 h [16]: 0.79 ×10⁻⁶ cm/s
8 | N=C(N)NCCC[C@H](NC(=O)c1cc2ccsc2s1)C(=O)N[C@@H](CCCCN)C(=O)N[C@@H](C(N)=O)c1ccc(OCc2ccc(C(F)(F)F)cc2)cc1 | 203 nM | inactive | 48.5 µM | 94.2% | 3.39 min | 10.5 µM |  | inactive |  | 
9 | N=C(N)NCCC[C@H](NC(=O)c1ccccc1)C(=O)N[C@@H](CCCCN)C(=O)N[C@@H](C(N)=O)c1ccccc1 (Bz-Arg-Lys-[dPhg]-NH2) | 3790 nM |  |  | 99% |  |  | 3780 nM |  | 99.3% | 
10 | N=C(N)NCCC[C@H](NC(=O)c1ccccc1)C(=O)N[C@@H](C(N)=O)c1ccc(OCc2ccccc2)cc1 |  |  |  | 27.5% |  |  |  |  | 31% | 
11 | N=C(N)NCCC[C@H](NC(=O)[C@H](CCCCN)NC(=O)c1ccccc1)C(=O)N[C@@H](C(N)=O)c1ccc(OCc2ccccc2)cc1 |  |  |  | 91.7% |  |  |  |  | 77% | 
12 | N=C(N)NCCC[C@@H](NC(=O)[C@@H](CCCCN)NC(=O)c1ccccc1)C(=O)N[C@H](C(N)=O)c1ccc(OCc2ccccc2)cc1 |  |  |  | 64% |  |  |  |  | 23.5% | 
13 | N=C(N)NCCC[C@H](NC(=O)c1nccs1)C(=O)N[C@@H](CCCCN)C(=O)N[C@@H](C(N)=O)c1ccc(OCc2ccc(C(F)(F)F)cc2)cc1 | 18 nM | inactive | > 100 µM | 100% | 3.11 min | 20.4 µM | 50 nM | inactive |  | Ki [1]: 12 nM; CC50 at 48 h [9]: > 100 µM; inhibition (dengue virus type 2 [17]): Active; EC50 (West Nile virus [10]): 23.4 µM; inhibition (West Nile virus [18]): Active; half-life [6]: 45 min; inhibition (West Nile virus [19]): Active; Ki [7]: 39 nM; inhibition (dengue virus type 2 [20]): Active
14 | N=C(N)NCCC[C@H](NC(=O)c1ccccc1)C(=O)N[C@@H](CCCCN)C(=O)N[C@@H](C(N)=O)c1ccc(O)cc1 | 2030 nM |  |  | 75.1% |  |  |  |  | 98% | 
15 | N=C(N)NCCC[C@H](NC(=O)c1cccs1)C(=O)N[C@@H](CCCCN)C(=O)N[C@@H](C(N)=O)c1ccc(OCc2ccc(C(F)(F)F)cc2)cc1 | 28 nM | inactive | > 100 µM | 101% | 3.15 min | 7.06 µM | 117 nM | inactive |  | Ki [1]: 19 nM; Ki [7]: 93 nM
16 | N=C(N)NCCC[C@H](NC(=O)c1cc2sccc2s1)C(=O)N[C@@H](CCCCN)C(=O)N[C@@H](C(N)=O)c1ccc(OCc2c(Cl)cccc2Cl)cc1 | 158 nM | inactive | 34.3 µM | 99.2% | 3.28 min | 5.33 µM | 785 nM | inactive |  | 
17 | N=C(N)NCCC[C@@H](NC(=O)c1ccccc1)C(=O)N[C@H](CCCCN)C(=O)N[C@H](C(N)=O)c1ccc(OCc2ccccc2)cc1 |  |  |  | 71.3% |  |  |  |  | 29.4% | 
18 | N=C(N)NCCC[C@@H](NC(=O)[C@@H](CCCCN)NC(=O)c1ccccc1)C(=O)N[C@@H](C(N)=O)c1ccc(OCc2ccccc2)cc1 |  |  |  | 19.9% |  |  |  |  | 26.8% | 
19 | CC(C)(C)c1ccc(COc2ccc([C@@H](NC(=O)[C@H](CCCCN)NC(=O)[C@H](CCCNC(=N)N)NC(=O)c3ccc(Cl)s3)C(N)=O)cc2)cc1 | 130 nM | inactive | > 100 µM | 91.3% | 3.34 min | 7.12 µM |  | inactive |  | permeability [15]: 0.44%; Papp at 5 h [16]: 0.33 ×10⁻⁶ cm/s
20 | N=C(N)NCCC[C@H](NC(=O)c1cc2ccccc2s1)C(=O)N[C@@H](CCCCN)C(=O)N[C@@H](C(N)=O)c1ccc(OCc2ccc(C(F)(F)F)cc2)cc1 | 199 nM | inactive | 56.8 µM | 98.7% | 3.47 min | 7.06 µM | 604 nM | inactive |  | 
